Reference: ChEMBL document CHEMBL1121523, “Aminoglycoside antibiotics. 3. Epimino derivatives of neamine, ribostamycin, and kanamycin B” (1980)
Values after ≈ are worked out from the molar mass of the structure shown.

Experiments:
Format in all cases: functional
[1] = tested on: Escherichia coli; assay: Minimum inhibitory concentration was measured against Escherichia coli A 20507
[2] = tested on: Escherichia coli; assay: Minimum inhibitory concentration was measured against Escherichia coli A 20507, in combination with Kanamycin A at 8 ug/mL concentration
Summary of the method: (§1)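 The value is the minimum inhibitory concentration of kanamycin A, in µg/mL, against the listed strain. Strains are designated by their inactivating enzyme, e.g. aminoglycoside 3'-phosphotransferase II producers.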

[3] = tested on: Escherichia coli; assay: Minimum inhibitory concentration was measured against Escherichia coli A 20507, in combination with Kanamycin A at specified concentration; summary of the method: as §1
[4] = tested on: Escherichia coli; assay: Minimum inhibitory concentration was measured against Escherichia coli A 20665
[5] = tested on: Escherichia coli; assay: Minimum inhibitory concentration was measured against Escherichia coli A 20665, in combination with Kanamycin A at 8 ug/mL concentration; summary of the method: as §1
[6] = tested on: Escherichia coli; assay: Minimum inhibitory concentration was measured against Escherichia coli A 20665, in combination with Kanamycin A at specified concentration; summary of the method: as §1
[7] = tested on: Escherichia coli; assay: Minimum inhibitory concentration was measured against Escherichia coli A 9632
[8] = tested on: Escherichia coli; assay: Minimum inhibitory concentration was measured against Escherichia coli A 9632, in combination with Kanamycin A at 8 ug/mL concentration; summary of the method: as §1
[9] = tested on: Pseudomonas aeruginosa; assay: Minimum inhibitory concentration was measured against Pseudomonas aeruginosa A 20653 in combination with Kanamycin A at specified concentration.; summary of the method: as §1
[10] = tested on: Pseudomonas aeruginosa; assay: Minimum inhibitory concentration was measured against Pseudomonas aeruginosa A 20653, in combination with Kanamycin A at 8 ug/mL concentration; summary of the method: as §1
[11] = tested on: Pseudomonas aeruginosa; assay: Minimum inhibitory concentration was measured against Pseudomonas aeruginosa A 20653
[12] = tested on: Providencia rettgeri; assay: Minimum inhibitory concentration was measured against Proteus rettgeri A 9637, in combination with Kanamycin A at 8 ug/mL concentration; summary of the method: as §1
[13] = tested on: Providencia rettgeri; assay: Minimum inhibitory concentration was measured against Proteus rettgeri A 9637, in combination with Kanamycin A at specified concentration.; summary of the method: as §1
[14] = tested on: Pseudomonas aeruginosa; assay: Minimum inhibitory concentration was measured against Pseudomonas aeruginosa A 20357, in combination with Kanamycin A at specified concentration.; summary of the method: as §1
[15] = tested on: Providencia rettgeri; assay: Minimum inhibitory concentration was measured against Proteus rettgeri A 21615
[16] = tested on: Providencia rettgeri; assay: Minimum inhibitory concentration was measured against Proteus rettgeri A 21615, in combination with Kanamycin A at 8 ug/mL concentration; summary of the method: as §1
[17] = tested on: Providencia rettgeri; assay: Minimum inhibitory concentration was measured against Proteus rettgeri A 21615, in combination with Kanamycin A at specified concentration.; summary of the method: as §1
[18] = tested on: Providencia rettgeri; assay: Minimum inhibitory concentration was measured against Proteus rettgeri A 9637
[19] = tested on: Pseudomonas aeruginosa; assay: Minimum inhibitory concentration was measured against Pseudomonas aeruginosa A 20357, in combination with Kanamycin A at 8 ug/mL concentration; summary of the method: as §1
[20] = tested on: Pseudomonas aeruginosa; assay: Minimum inhibitory concentration was measured against Pseudomonas aeruginosa A 20357
[21] = tested on: Escherichia coli; assay: Minimum inhibitory concentration was measured against Escherichia coli A 9632, in combination with Kanamycin A at specified concentration; summary of the method: as §1
[22] = tested on: Escherichia coli; assay: Minimum inhibitory concentration was measured against Escherichia coli A 20507, in combination with Kanamycin A at 32 ug/mL concentration
Summary of the method: (§2)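 Kanamycin A was serially diluted in Mueller-Hinton broth with each epimino derivative held at a fixed 32 µg/mL (8 µg/mL also run). The value is the minimum inhibitory concentration of kanamycin A in the combination against Bristol-numbered strains, read for lowering of kanamycin A MIC in resistant strains.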

[23] = tested on: Pseudomonas aeruginosa; assay: Minimum inhibitory concentration was measured against Pseudomonas aeruginosa A 20653 in combination with Kanamycin A at 32 ug/mL concentration; summary of the method: as §2
[24] = tested on: Pseudomonas aeruginosa; assay: Minimum inhibitory concentration was measured against Pseudomonas aeruginosa A 20357, in combination with Kanamycin A at 32 ug/mL concentration; summary of the method: as §2
[25] = tested on: Providencia rettgeri; assay: Minimum inhibitory concentration was measured against Proteus rettgeri A 21615, in combination with Kanamycin A at 32 ug/mL concentration; summary of the method: as §2
[26] = tested on: Escherichia coli; assay: Minimum inhibitory concentration was measured against Escherichia coli A 20665, in combination with Kanamycin A at 32 ug/mL concentration; summary of the method: as §2
[27] = tested on: Providencia rettgeri; assay: Minimum inhibitory concentration was measured against Proteus rettgeri A 9637, in combination with Kanamycin A at 32 ug/mL concentration; summary of the method: as §2

SMILES	MIC [1] [µg/mL]	MIC [2] [µg/mL]	MIC [3] [µg/mL]	MIC [4] [µg/mL]	MIC [5] [µg/mL]	MIC [6] [µg/mL]	MIC [7] [µg/mL]	MIC [8] [µg/mL]	MIC [9] [µg/mL]	MIC [10] [µg/mL]	MIC [11] [µg/mL]	MIC [12] [µg/mL]	MIC [13] [µg/mL]	MIC [14] [µg/mL]	MIC [15] [µg/mL]	MIC [16] [µg/mL]	MIC [17] [µg/mL]	MIC [18] [µg/mL]	MIC [19] [µg/mL]	MIC [20] [µg/mL]	further results
NCC1OC(OC2C(N)CC(N)C(OC3OC(CO)C(O)C(N)C3O)C2O)C2NC2C1O (stereo unspecified)	125 (≈ 269 µM)	125	125	125 (≈ 269 µM)	> 125	> 125	8 (≈ 17.2 µM)	0.25	> 125	> 125	125 (≈ 269 µM)	0.5	0.5	4	> 125	125	125	16 (≈ 34.4 µM)	4	125 (≈ 269 µM)	
NCC1OC(OC2C(NC(=O)OCc3ccccc3)CC(N)C(O)C2O)C2NC2C1O (stereo unspecified)	> 125	> 125	63	125 (≈ 285 µM)	> 125	> 125	125 (≈ 285 µM)		> 125	> 125	> 125				> 125	> 125	63	> 125		> 125	
NCC1OC(OC2C(N)CC(N)C(OC3OC(CO)C(O)C4NC34)C2O)C(N)C(O)C1O (stereo unspecified)	> 125	125	125	> 125	> 125	> 125	63 (≈ 135 µM)	1	> 125	> 125	> 125	0.5	0.5	4	> 125	63	63	> 125	4	> 125	MIC [21]: 1 µg/mL
NCC1OC(OC2C(NC(=O)OCc3ccccc3)CC(N)C(O)C2O)C(N)C(O)C1O (stereo unspecified)	> 125	125		> 125	> 125		> 125	2		> 125	> 125	1			> 125	125		> 125	4	> 125	MIC [22]: 125 µg/mL; MIC [23]: > 125 µg/mL; MIC [24]: 4 µg/mL; MIC [25]: 125 µg/mL; MIC [26]: > 125 µg/mL; MIC [27]: 1 µg/mL
NCC1OC(OC2C(N)CC(N)C(O)C2O)C2NC2C1O (stereo unspecified)	> 125	63	32																		
NCC1OC(OC2C(NC(=O)OCc3ccccc3)CC(N)C(O)C2OC2O[C@H](CO)[C@@H](O)[C@H]2O)C2NC2C1O (stereo partly specified)	> 125	125	63	> 125	> 125	> 125	> 125	1	> 125	> 125	> 125	0.5	0.5	4	> 125	125	125	> 125	4	> 125	MIC [21]: 1 µg/mL
NC[C@H]1O[C@H](O[C@H]2[C@H](O)[C@@H](O[C@H]3O[C@H](CO)[C@@H](O)[C@H](N)[C@H]3O)[C@H](N)C[C@@H]2N)[C@H](O)[C@@H](O)[C@@H]1O [KANAMYCIN]	> 125			> 125			2 (≈ 4.13 µM)				> 125				125 (≈ 258 µM)			≤ 0.25			
